The source made the active and inactive calls. The calls are words filed in the database; no cut-off is given here.
Tests used:
Listeria monocytogenes [1] = assay: Antimicrobial activity against Listeria monocytogenes DH-L1252 infected in murine bone marrow macrophages assessed as decrease in GFP reporter gene expression at 18.1 uM after 15 hrs; assay type: functional, organism-based
Procedure, shortened: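 Primary BALB/c bone marrow macrophages (differentiated 6 days with L929 supernatant) are treated with 18.1 µM compound or DMSO, then infected with GFP-expressing 10403S (DH-L1252) at MOI 1:2. Extracellular bacteria are killed with 5 µg/ml gentamicin after 1 h. At 15 h post-infection, cells are fixed with paraformaldehyde and Hoechst-stained, and GFP is imaged by automated microscopy. Three independent infections in duplicate.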

Listeria monocytogenes [2] = assay: Antimicrobial activity against Listeria monocytogenes DH-L1252 infected in murine bone marrow macrophages assessed as decrease in growth rate at 18.1 uM after 6 hrs; assay type: functional, organism-based
Listeria monocytogenes [3] = assay: Antimicrobial activity against Listeria monocytogenes DH-L1252 infected in murine bone marrow macrophages assessed as log reduction in intracellular bacterial count upto 10 hrs; assay type: functional
Procedure, shortened: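 BALB/c bone-marrow macrophages were seeded at 4 × 10^5/well 24 h ahead and pretreated 2 h with 18.1 µM drug or DMSO. They were infected at MOI 1:2 in antibiotic-free medium with washed Listeria grown 14–16 h in BHI at 30°C without shaking, with drug present throughout. At 1 h, 5 µg/ml gentamicin was added. At each time point cells were lysed in 0.1% Triton X-100 and CFU counted on LB agar, in triplicate.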

Listeria monocytogenes [4] = assay: Antimicrobial activity against Listeria monocytogenes DH-L1252 infected in murine bone marrow macrophages assessed as intracellular bacterial replication upto 10 hrs; assay type: functional, organism-based
Procedure, shortened: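 BALB/c bone marrow macrophages (4 × 10^5/well) are pretreated 2 h with 18.1 µM compound or DMSO, then infected with washed wild-type 10403S at MOI 1:2 in the presence of compound. At 1 h, medium with 5 µg/ml gentamicin plus compound is added. At set times, cells are lysed in 0.1% Triton X-100 and lysates plated on LB agar for CFU. Triplicates.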

Listeria monocytogenes [5] = assay: Inhibition of internalization of Listeria monocytogenes 10403S into murine bone marrow macrophages pretreated at 2.5 to 20 uM for 2 hrs; assay type: functional
Procedure, shortened: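 Bone marrow macrophages are pretreated 2 h with twofold compound dilutions, then infected with wild-type 10403S at MOI 10:1. Extracellular bacteria are killed with 50 µg/ml gentamicin at 30 min. At 90 min, cells are lysed and intracellular CFU enumerated. Three experiments in triplicate, fitted by linear regression.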

Listeria monocytogenes [6] = assay: Inhibition of internalization of Listeria monocytogenes 10403S into murine J774 cells pretreated at 18.1 uM for 2 hrs; assay type: functional
Procedure, shortened: (§1)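 J774 or RAW 264.7 cells (4 × 10^5/well) are pretreated 2 h with 18.1 µM compound or DMSO, then infected with washed wild-type 10403S at MOI 10:1 with compound. At 30 min, medium with 50 µg/ml gentamicin plus compound is added. At 90 min, cells are lysed in 0.1% Triton X-100 and intracellular CFU plated on LB agar. Triplicates.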

Listeria monocytogenes [7] = assay: Inhibition of internalization of Listeria monocytogenes 10403S into murine Raw 264.7 cells pretreated at 18.1 uM for 2 hrs; assay type: functional; details: RAW264.7; procedure, shortened: as §1
Bacillus subtilis = assay: Inhibition of internalization of Bacillus subtilis into murine murine bone marrow macrophages pretreated at 18.1 uM for 2 hrs; assay type: functional
Procedure, shortened: (§2)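 Gentamicin protection assay: bone marrow macrophages (4 × 10^5/well) pretreated 2 h with 18.1 µM compound or DMSO, then infected with B. subtilis 3610 (MOI 1.5:1), Salmonella Typhimurium IR715 (MOI 20:1) or E. coli K12 MM294 (MOI 20:1), all grown in LB at 37°C. After 30 min, 50 µg/ml gentamicin plus compound added; lysed at 90 min; CFU on LB agar; triplicates.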

Salmonella typhimurium = assay: Inhibition of internalization of Salmonella enterica serovar Typhimurium into murine murine bone marrow macrophages pretreated at 18.1 uM for 2 hrs; assay type: functional, Salmonella enterica subsp. enterica serovar Typhimurium; procedure, shortened: as §2
Escherichia coli = assay: Inhibition of internalization of Escherichia coli K-12 into murine murine bone marrow macrophages pretreated at 18.1 uM for 2 hrs; assay type: functional; procedure, shortened: as §2
Listeria monocytogenes [8] = assay: Inhibition of internalization of Listeria monocytogenes DH-L1252 into murine bone marrow macrophages assessed as reduction in vacuolar escape of bacteria using phalloidin staining; assay type: functional
Procedure, shortened: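 Bone marrow macrophages on coverslips are treated 2 h with 18.1 µM compound or DMSO, then infected 30 min at MOI 10:1 with GFP 10403S grown to OD600 ~0.5 at 37°C. Gentamicin (50 µg/ml) plus compound is added. At 90 min, cells are fixed and stained with Texas Red-phalloidin and Hoechst. At least 100 bacteria per coverslip are scored as percent F-actin-associated.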

Listeria monocytogenes [9] = assay: Antimicrobial activity against Listeria monocytogenes 10403S infected in L2 cells assessed as intracellular bacterial replication; assay type: functional, cell-based
Procedure, shortened: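 L2 fibroblasts (2 × 10^5/well, seeded 24 h before) are pretreated 2 h with 18.1 µM compound or DMSO. They are then infected with washed wild-type 10403S grown 14–16 h at 30°C in BHI, in antibiotic-free medium with compound. At 1 h, medium with 50 µg/ml gentamicin plus compound is added. At set times, cells are lysed in 0.1% Triton X-100 and lysates plated on LB agar for CFU. Triplicates.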

Listeria monocytogenes [10] = assay: Antimicrobial activity against Listeria monocytogenes 10403S infected in L2 cells assessed as decrease in number of plaque formation at 18.1 uM after 1 hr; assay type: functional, cell-based
Listeria monocytogenes [11] = assay: Antimicrobial activity against Listeria monocytogenes 10403S infected in L2 cells assessed as decrease in plaque size at 18.1 uM after 1 hr; assay type: functional; details: L2, 1 h
Procedure, shortened: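 Wild-type L. monocytogenes grown 14–16 h, PBS-washed, infects L2 fibroblast monolayers (2 × 10^6 cells/well, seeded 24 h before) at MOI 1:5 after 2 h compound or DMSO pretreatment. At 1 h, wash and add agarose overlay with 30 µg/ml gentamicin plus 18.1 µM compound. Neutral red overlay added at 72 h. Plates scanned at 96 h; diameters of 10 plaques per well expressed as percent of DMSO; three independent experiments.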

Listeria monocytogenes [12] = assay: Inhibition of Listeria monocytogenes 10403S entry into murine bone marrow macrophages at 18.1 uM after 30 mins in calcium-free medium; assay type: functional; details: 0.5 h
Procedure, shortened: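 Bone marrow macrophages are preincubated 30 min in calcium-free buffer (NaCl, KCl, MgCl2, 0.1 mM EGTA, glucose, HEPES, pH 7.35) with 18.1 µM compound or DMSO. They are then infected with wild-type 10403S for 15 min. Calcium-free medium with 50 µg/ml gentamicin plus compound is added. At 45 min, cells are lysed and intracellular CFU plated on LB agar. Triplicates.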

## O=c1[nH]c2ccccc2n1C1CCN(CCCC(c2ccc(F)cc2)c2ccc(F)cc2)CC1 [PIMOZIDE]
Listeria monocytogenes [1]
  Activity: Active
Listeria monocytogenes [2]
  Activity: inactive
Listeria monocytogenes [3]
  FC: 1
Listeria monocytogenes [4]
  Activity: inactive
Listeria monocytogenes [5]
  inhibition: Dose-dependent effect
Listeria monocytogenes [6]
  inhibition at 18.1 µM: 75%
Listeria monocytogenes [7]
  inhibition at 18.1 µM: 95%
Bacillus subtilis
  inhibition at 18.1 µM: 73%
Salmonella typhimurium
  inhibition at 18.1 µM: 64%
Escherichia coli
  inhibition at 18.1 µM: 60%
Listeria monocytogenes [8]
  inhibition (INH): 26.3%
Listeria monocytogenes [9]
  Activity: inactive
Listeria monocytogenes [10]
  inhibition: Active
Listeria monocytogenes [11]
  inhibition at 18.1 µM: 47.1%
Listeria monocytogenes [12]
  inhibition at 18.1 µM: 95%

Reference: ChEMBL document CHEMBL1629599, “A small-molecule screen identifies the antipsychotic drug pimozide as an inhibitor of Listeria monocytogenes infection” (2009)
